Measurements: ChEMBL document CHEMBL5058577, “EUbOPEN Chemogenomics Library 2 (Multiplex)” (2022)

Tested on: HEK-293T
Assay: Multiplex assay against HEK293T
Type: toxicity, cell-based
Details: human
Method in brief: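 Live cells were stained at seeding with Hoechst33342, BioTracker Green Microtubule Cytoskeleton Dye, MitoTracker Red and Annexin V Alexa Fluor 680. Following compound addition, they were imaged on a CQ1 microscope at 37°C and 5% CO2 and gated by CellPathfinder machine learning into Hoechst high-intensity objects or normal cells, with normal cells split into healthy, pyknosed or fragmented nuclei and pyknosed cells into mitotic or apoptotic. Tubulin, mitochondrial-mass and membrane-permeability phenotypes are per cents of healthy-nucleus cells.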

[1] = 12 h, 1 µM, compound concentration 1 uM, replicate 1
[2] = 12 h, 1 µM, compound concentration 1 uM, replicate 2
[3] = 12 h, 10 µM, compound concentration 10 uM, replicate 1
[4] = 12 h, 10 µM, compound concentration 10 uM, replicate 2
[5] = 24 h, 1 µM, compound concentration 1 uM, replicate 1
[6] = 24 h, 1 µM, compound concentration 1 uM, replicate 2
[7] = 24 h, 10 µM, compound concentration 10 uM, replicate 1
[8] = 24 h, 10 µM, compound concentration 10 uM, replicate 2
[9] = 48 h, 1 µM, compound concentration 1 uM, replicate 1
[10] = 48 h, 1 µM, compound concentration 1 uM, replicate 2
[11] = 48 h, 10 µM, compound concentration 10 uM, replicate 1
[12] = 48 h, 10 µM, compound concentration 10 uM, replicate 2

## CC(/C=C1\SC(=S)N(CCCC(=O)Nc2ccc(C(=O)O)c(O)c2)C1=O)=C\c1ccccc1
[1]
  Population Apoptotic (%): 34%
  Population Fragmented Nuclei (%): 6%
  Population Healthy Nuclei (%): 81%
  Population Hoechst High Intensity Objects (%): 6%
  Population Membrane Permeable-Phenotype (%): 0%
  Population Mitochondria Different-Phenotype (%): 41%
  Population Mitotic Cells (%): 65%
  Population Normal (%): 93%
  Population Pyknosed Nuclei (%): 11%
  Population Tubulin-Different-Phenotype (%): 31%
  Total Cell Count: 422
[2]
  Population Apoptotic (%): 50%
  Population Healthy Nuclei (%): 84%
  Population Mitochondria Different-Phenotype (%): 62%
  Population Mitotic Cells (%): 50%
  Population Pyknosed Nuclei (%): 8%
  Population Tubulin-Different-Phenotype (%): 20%
  Total Cell Count: 389
[3]
  Population Apoptotic (%): 43%
  Population Fragmented Nuclei (%): 5%
  Population Healthy Nuclei (%): 76%
  Population Hoechst High Intensity Objects (%): 7%
  Population Membrane Permeable-Phenotype (%): 0%
  Population Mitochondria Different-Phenotype (%): 45%
  Population Mitotic Cells (%): 56%
  Population Normal (%): 92%
  Population Pyknosed Nuclei (%): 18%
  Population Tubulin-Different-Phenotype (%): 35%
  Total Cell Count: 313
[4]
  Population Apoptotic (%): 51%
  Population Healthy Nuclei (%): 79%
  Population Mitochondria Different-Phenotype (%): 49%
  Population Mitotic Cells (%): 48%
  Population Pyknosed Nuclei (%): 15%
  Population Tubulin-Different-Phenotype (%): 26%
  Total Cell Count: 327
[5]
  Population Apoptotic (%): 27%
  Population Fragmented Nuclei (%): 9%
  Population Healthy Nuclei (%): 79%
  Population Hoechst High Intensity Objects (%): 4%
  Population Membrane Permeable-Phenotype (%): 0%
  Population Mitochondria Different-Phenotype (%): 28%
  Population Mitotic Cells (%): 72%
  Population Normal (%): 95%
  Population Pyknosed Nuclei (%): 10%
  Population Tubulin-Different-Phenotype (%): 26%
  Total Cell Count: 604
[6]
  Population Apoptotic (%): 31%
  Population Fragmented Nuclei (%): 7%
  Population Healthy Nuclei (%): 83%
  Population Hoechst High Intensity Objects (%): 7%
  Population Mitochondria Different-Phenotype (%): 52%
  Population Mitotic Cells (%): 68%
  Population Normal (%): 92%
  Population Pyknosed Nuclei (%): 8%
  Population Tubulin-Different-Phenotype (%): 21%
  Total Cell Count: 491
[7]
  Population Apoptotic (%): 33%
  Population Fragmented Nuclei (%): 8%
  Population Healthy Nuclei (%): 75%
  Population Hoechst High Intensity Objects (%): 5%
  Population Membrane Permeable-Phenotype (%): 0%
  Population Mitochondria Different-Phenotype (%): 34%
  Population Mitotic Cells (%): 66%
  Population Normal (%): 94%
  Population Pyknosed Nuclei (%): 16%
  Population Tubulin-Different-Phenotype (%): 31%
  Total Cell Count: 369
[8]
  Population Apoptotic (%): 39%
  Population Healthy Nuclei (%): 79%
  Population Hoechst High Intensity Objects (%): 6%
  Population Mitochondria Different-Phenotype (%): 40%
  Population Mitotic Cells (%): 60%
  Population Normal (%): 93%
  Population Pyknosed Nuclei (%): 12%
  Population Tubulin-Different-Phenotype (%): 20%
  Total Cell Count: 422
[9]
  Population Apoptotic (%): 23%
  Population Fragmented Nuclei (%): 13%
  Population Healthy Nuclei (%): 79%
  Population Hoechst High Intensity Objects (%): 2%
  Population Membrane Permeable-Phenotype (%): 1%
  Population Mitochondria Different-Phenotype (%): 16%
  Population Mitotic Cells (%): 76%
  Population Normal (%): 97%
  Population Pyknosed Nuclei (%): 7%
  Population Tubulin-Different-Phenotype (%): 14%
  Total Cell Count: 998
[10]
  Population Apoptotic (%): 19%
  Population Fragmented Nuclei (%): 14%
  Population Hoechst High Intensity Objects (%): 5%
  Population Membrane Permeable-Phenotype (%): 0%
  Population Mitochondria Different-Phenotype (%): 26%
  Population Mitotic Cells (%): 80%
  Population Normal (%): 94%
  Population Pyknosed Nuclei (%): 6%
  Population Tubulin-Different-Phenotype (%): 13%
  Total Cell Count: 673
[11]
  Population Apoptotic (%): 24%
  Population Fragmented Nuclei (%): 9%
  Population Healthy Nuclei (%): 79%
  Population Hoechst High Intensity Objects (%): 3%
  Population Membrane Permeable-Phenotype (%): 2%
  Population Mitochondria Different-Phenotype (%): 25%
  Population Mitotic Cells (%): 75%
  Population Normal (%): 96%
  Population Pyknosed Nuclei (%): 10%
  Population Tubulin-Different-Phenotype (%): 22%
  Total Cell Count: 479
[12]
  Population Apoptotic (%): 39%
  Population Fragmented Nuclei (%): 11%
  Population Healthy Nuclei (%): 82%
  Population Hoechst High Intensity Objects (%): 5%
  Population Mitochondria Different-Phenotype (%): 23%
  Population Mitotic Cells (%): 60%
  Population Normal (%): 94%
  Population Pyknosed Nuclei (%): 6%
  Population Tubulin-Different-Phenotype (%): 24%
  Total Cell Count: 555
